pEC50, pIC50: −log10 of the molar value. Active and inactive are the calls of the source. The calls are words filed in the database; no cut-off is given here.
Legend:
[1] = biological target: T1, Inosine-5'-monophosphate dehydrogenase (Cryptosporidium parvum, UniProt Q8T6T2); assay: Inhibition of recombinant Cryptosporidium parvum IMPDH assessed as production of NADH by fluorescence assay in presence of 0.05% BSA
T1 sequence (Q8T6T2 whole entry): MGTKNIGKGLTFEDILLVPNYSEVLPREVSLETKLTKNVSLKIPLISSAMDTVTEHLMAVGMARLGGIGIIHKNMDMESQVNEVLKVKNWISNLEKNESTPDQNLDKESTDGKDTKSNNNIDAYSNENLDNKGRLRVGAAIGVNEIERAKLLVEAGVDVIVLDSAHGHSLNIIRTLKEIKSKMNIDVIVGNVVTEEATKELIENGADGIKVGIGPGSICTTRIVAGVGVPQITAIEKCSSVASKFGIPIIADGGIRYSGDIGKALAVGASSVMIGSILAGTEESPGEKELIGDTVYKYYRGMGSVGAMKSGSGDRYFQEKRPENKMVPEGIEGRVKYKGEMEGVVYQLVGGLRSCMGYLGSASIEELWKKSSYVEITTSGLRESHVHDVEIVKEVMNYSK
How it was run: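 Enzyme inhibition was measured with 0.05% fatty acid free BSA added, to assess non-specific binding.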

[2] = biological target: T1, Inosine-5'-monophosphate dehydrogenase; assay: Inhibition of recombinant Cryptosporidium parvum IMPDH assessed as production of NADH by fluorescence assay
Toxoplasma gondii [3] = assay: Selectivity ratio for EC50 for wild type Toxoplasma gondii to EC50 for Cryptosporidium parvum IMPDH expressing Toxoplasma gondii; format: functional
Toxoplasma gondii [4] = assay: Antiparasitic activity against Cryptosporidium parvum IMPDH expressing Toxoplasma gondii assessed as growth inhibition; format: functional, organism-based
Toxoplasma gondii [5] = assay: Antiparasitic activity against wild type Toxoplasma gondii assessed as growth inhibition; format: functional, organism-based
[6] = biological target: T2, Inosine-5'-monophosphate dehydrogenase (Cryptosporidium parvum) (UniProt Q8T6T2); assay: Mixed type inhibition of recombinant Cryptosporidium parvum IMPDH with respect to NAD+
T2 sequence (whole entry): T1 sequence (Q8T6T2 whole entry)

Cryptosporidium parvum = assay: Antiparasitic activity against Cryptosporidium parvum infected in IL12 knockout mouse model at 250 mg/kg, po for 7 days; format: functional, organism-based; design: dose 250 mg/kg
How it was run: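 IL12 knockout mice were inoculated with 1,000 oocysts and, from 4 h post-infection, dosed by gavage once daily for 7 days at 250 mg/kg in 10% DMSO/corn oil. Controls were vehicle and paromomycin 2000 mg/kg. Oocysts from feces (days 0, 4, 7) were purified on sucrose gradients, stained 20 min with FITC-labelled OW50 antibody, and counted by flow cytometry, with ANOVA.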

Liver = assay: Half life in mouse liver microsomes; format: ADME, Microsome
[7] = biological target: T2, Inosine-5'-monophosphate dehydrogenase (Cryptosporidium parvum); assay: Pure noncompetitive inhibition of recombinant Cryptosporidium parvum IMPDH with respect to NAD+

Row | SMILES | pIC50 [1] | pIC50 [2] | other results
1 | Cc1cc2cc(NC(=O)Cc3nn(C)c(=O)c4ccccc34)ccc2o1 | 7.14 | 7.19 | 
2 | CC(C)c1ccc(NC(=O)Cc2nn(C)c(=O)c3ccccc23)cc1 |  | < 5.30 | 
3 | O=C(Cc1n[nH]c(=O)c2ccccc12)Nc1ccc(Cl)c(C(F)(F)F)c1 | 7.21 | 7.40 | 
4 | CCn1c2ccccc2c2cc(NC(=O)Cc3nn(C)c(=O)c4ccccc34)ccc21 |  | < 5.30 | 
5 | Cn1nc(CC(=O)Nc2ccc3ocnc3c2)c2ccccc2c1=O |  | < 5.30 | 
6 | Cn1nc(CC(=O)Nc2ccc3oc4c(c3c2)CCCC4)c2ccccc2c1=O | 6.82 | 7.70 | Ratio EC50 (Toxoplasma gondii [3]): 2; pEC50 (Toxoplasma gondii [4]): 6.30; pEC50 (Toxoplasma gondii [5]): 6.00
7 | Cn1nc(CC(=O)Nc2ccc(C#N)c(Cl)c2)c2ccccc2c1=O | 6.33 | 6.54 | 
8 | Cn1nc(CC(=O)NN)c2ccccc2c1=O |  | < 5.30 | 
9 | Cc1cc(NC(=O)Cc2nn(C)c(=O)c3ccccc23)ccc1Br | 6.85 | 7.15 | 
10 | Cc1cc(NC(=O)Cc2nn(C)c(=O)c3ccccc23)ccc1Cl | 7.02 | 7.10 | 
11 | Cn1nc(CC(=O)Nc2ccc3c(c2)oc2ccccc23)c2ccccc2c1=O |  | < 5.30 | 
12 | Cn1nc(CC(=O)NC(C)(C)C)c2ccccc2c1=O |  | < 5.30 | 
13 | Cn1nc(CC(=O)Nc2ccc(Cl)cc2Cl)c2ccccc2c1=O |  | < 5.30 | 
14 | COc1cccc(NC(=O)Cc2nn(C)c(=O)c3ccccc23)c1 |  | < 5.30 | 
15 | Cn1nc(CC(=O)Nc2ccc(Br)cc2Br)c2ccccc2c1=O |  | < 5.30 | 
16 | Cn1nc(CC(=O)Nc2ccc(OC(F)(F)F)cc2)c2ccccc2c1=O |  | < 5.30 | 
17 | Cn1nc(CC(=O)Nc2ccc(Cl)c(F)c2)c2ccccc2c1=O | 6.62 | 6.70 | 
18 | Cn1nc(CC(=O)Nc2cccc(Cl)c2)c2ccccc2c1=O |  | < 5.30 | 
19 | COc1cc(NC(=O)Cc2nn(C)c(=O)c3ccccc23)ccc1Cl | 7.40 | 7.48 | 
20 | Cn1nc(CC(=O)Nc2ccc(Br)c(C(F)(F)F)c2)c2ccccc2c1=O | 7.32 | 7.62 | Ratio EC50 (Toxoplasma gondii [3]): 14; pEC50 (Toxoplasma gondii [4]): 6.52; pEC50 (Toxoplasma gondii [5]): 5.40
21 | Cn1nc(CC(=O)Nc2cc(Cl)cc(Cl)c2)c2ccccc2c1=O |  | < 5.30 | 
22 | COc1ccc(NC(=O)Cc2nn(C)c(=O)c3ccccc23)cc1 | 6.03 | 6.00 | Kii [6]: 7 µM; Kis [6]: 1.8 µM
23 | Cn1nc(CC(=O)Nc2ccc3ccccc3c2)c2ccccc2c1=O | 6.85 | 7.20 | 
24 | Cn1nc(CC(=O)Nc2ccc(Cl)cc2)c2ccccc2c1=O | 6.55 | 6.64 | 
25 | Cn1nc(CC(=O)Nc2ccc(C#N)c(C#N)c2)c2ccccc2c1=O | < 5.60 | < 5.60 | 
26 | Cn1nc(CC(=O)Nc2ccc(Br)cc2F)c2ccccc2c1=O | 5.77 | 5.96 | 

Row | SMILES | pIC50 [1] | pIC50 [2] | other results
27 | Cn1nc(CC(=O)Nc2cc(Cl)c(Cl)c(Cl)c2)c2ccccc2c1=O |  | < 5.30 | 
28 | Cn1nc(CC(=O)Nc2ccc3oc4ccccc4c3c2)c2ccccc2c1=O | 7.52 |  | Ratio EC50 (Toxoplasma gondii [3]): 7; pEC50 (Toxoplasma gondii [4]): 6.40; pEC50 (Toxoplasma gondii [5]): 5.52
29 | COc1ccc(NC(=O)Cc2nn(C)c(=O)c3ccccc23)cc1C(F)(F)F |  | < 5.30 | 
30 | Cn1nc(CC(=O)Nc2cccc(C(F)(F)F)c2)c2ccccc2c1=O |  | < 5.30 | 
31 | Cn1nc(CC(=O)Nc2ccc(Br)cc2C(F)(F)F)c2ccccc2c1=O |  | < 5.30 | 
32 | Cn1nc(CC(=O)Nc2ccc(F)cc2)c2ccccc2c1=O |  | < 5.30 | 
33 | Cc1cc(NC(=O)Cc2nn(C)c(=O)c3ccccc23)ccc1C#N | 6.34 | 6.40 | 
34 | CCOc1ccc(NC(=O)Cc2nn(C)c(=O)c3ccccc23)cc1 |  | < 5.30 | 
35 | Cn1nc(CC(=O)Nc2ccc(Br)c(Cl)c2)c2ccccc2c1=O | 7.12 | 7.52 | 
36 | O=C(Cc1n[nH]c(=O)c2ccccc12)Nc1ccc(Br)c(C(F)(F)F)c1 | 6.89 | 7.49 | 
37 | Cn1nc(CC(=O)Nc2ccc(C#N)cc2)c2ccccc2c1=O | 6.03 | 6.02 | 
38 | Cn1nc(CC(=O)Nc2ccc(C(F)(F)F)cc2)c2ccccc2c1=O |  | < 5.30 | 
39 | Cn1nc(CC(=O)Nc2ccc3[nH]c4ccccc4c3c2)c2ccccc2c1=O |  | < 5.30 | 
40 | Cn1nc(CC(=O)Nc2cc(F)c(F)c(F)c2)c2ccccc2c1=O |  | < 5.30 | 
41 | Cn1nc(CC(=O)Nc2ccc(Cl)c(Cl)c2)c2ccccc2c1=O | 7.02 | 7.26 | 
42 | COc1ccccc1NC(=O)Cc1nn(C)c(=O)c2ccccc12 |  | < 5.30 | 
43 | Cn1nc(CC(=O)Nc2ccc3occc3c2)c2ccccc2c1=O | 7.07 | 7.03 | 
44 | COc1ccc(CNC(=O)Cc2nn(C)c(=O)c3ccccc23)cc1 |  | < 5.30 | 
45 | Cn1nc(CC(=O)Nc2ccc(S(C)(=O)=O)cc2)c2ccccc2c1=O |  | < 5.30 | 
46 | Cc1ccc(NC(=O)Cc2nn(C)c(=O)c3ccccc23)cc1 |  | < 5.30 | 
47 | Cn1nc(CC(=O)Nc2ccc(Cl)c(C(F)(F)F)c2)c2ccccc2c1=O | 7.60 | 7.89 | Activity (Cryptosporidium parvum): inactive; Ratio EC50 (Toxoplasma gondii [3]): 60; pEC50 (Toxoplasma gondii [4]): 6.40; pEC50 (Toxoplasma gondii [5]): 4.64; t1/2 (Liver): 79 min; Kii [7]: 3.4 nM; Kis [7]: 3.4 nM
48 | Cn1nc(CC(=O)Nc2ccc(N)c(C(F)(F)F)c2)c2ccccc2c1=O |  | < 5.30 | 
49 | Cn1nc(CC(=O)Nc2ccc(C#N)c(C(F)(F)F)c2)c2ccccc2c1=O | 7.28 | 7.27 | 
50 | Cn1nc(CC(=O)Nc2ccc(Cl)cc2C(F)(F)F)c2ccccc2c1=O |  | < 5.30 | 
51 | Cn1nc(CC(=O)Nc2ccc(Br)cc2)c2ccccc2c1=O | 6.89 | 6.89 | 
52 | Cn1nc(CC(=O)Nc2ccc(F)c(C(F)(F)F)c2)c2ccccc2c1=O | 6.82 | 6.82 | 

— ChEMBL document CHEMBL2311526, “Phthalazinone inhibitors of inosine-5'-monophosphate dehydrogenase from Cryptosporidium parvum” (Bioorg Med Chem Lett, 2013)
